From ChEMBL document CHEMBL3352345, “Design, synthesis and biological evaluation of novel thieno[3,2-d]pyrimidine derivatives containing diaryl urea moiety as potent antitumor agents” (Eur J Med Chem, 2014)

Experiments:
[1] = molecular target: Serine/threonine-protein kinase B-raf (Homo sapiens, UniProt P15056); assay: Inhibition of B-Raf (unknown origin) using poly (Glu, Tyr) 4:1 substrate incubated for 30 mins by HTRF assay
[2] = molecular target: Epidermal growth factor receptor (Homo sapiens, UniProt P00533); assay: Inhibition of EGFR (unknown origin) using poly (Glu, Tyr) 4:1 substrate incubated for 30 mins by HTRF assay
[3] = Cytotoxicity against human MKN45 cells after 72 hrs by MTT assay; type: functional, cell-based; conditions: MKN-45, 72 h
How it was run: (§1)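 Cells suspended in MEM medium, plated and incubated 24 h at 37 °C in 5% CO₂, then exposed to compounds at indicated final concentrations for 72 h. IC₅₀ from averages of three determinations, relative to DMSO vehicle control.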

[4] = molecular target: T1, Receptor-type tyrosine-protein kinase FLT3 (Homo sapiens, UniProt P36888); assay: Inhibition of FLT3 (unknown origin) using poly (Glu, Tyr) 4:1 substrate incubated for 30 mins by HTRF assay
T1 sequence (P36888 whole entry): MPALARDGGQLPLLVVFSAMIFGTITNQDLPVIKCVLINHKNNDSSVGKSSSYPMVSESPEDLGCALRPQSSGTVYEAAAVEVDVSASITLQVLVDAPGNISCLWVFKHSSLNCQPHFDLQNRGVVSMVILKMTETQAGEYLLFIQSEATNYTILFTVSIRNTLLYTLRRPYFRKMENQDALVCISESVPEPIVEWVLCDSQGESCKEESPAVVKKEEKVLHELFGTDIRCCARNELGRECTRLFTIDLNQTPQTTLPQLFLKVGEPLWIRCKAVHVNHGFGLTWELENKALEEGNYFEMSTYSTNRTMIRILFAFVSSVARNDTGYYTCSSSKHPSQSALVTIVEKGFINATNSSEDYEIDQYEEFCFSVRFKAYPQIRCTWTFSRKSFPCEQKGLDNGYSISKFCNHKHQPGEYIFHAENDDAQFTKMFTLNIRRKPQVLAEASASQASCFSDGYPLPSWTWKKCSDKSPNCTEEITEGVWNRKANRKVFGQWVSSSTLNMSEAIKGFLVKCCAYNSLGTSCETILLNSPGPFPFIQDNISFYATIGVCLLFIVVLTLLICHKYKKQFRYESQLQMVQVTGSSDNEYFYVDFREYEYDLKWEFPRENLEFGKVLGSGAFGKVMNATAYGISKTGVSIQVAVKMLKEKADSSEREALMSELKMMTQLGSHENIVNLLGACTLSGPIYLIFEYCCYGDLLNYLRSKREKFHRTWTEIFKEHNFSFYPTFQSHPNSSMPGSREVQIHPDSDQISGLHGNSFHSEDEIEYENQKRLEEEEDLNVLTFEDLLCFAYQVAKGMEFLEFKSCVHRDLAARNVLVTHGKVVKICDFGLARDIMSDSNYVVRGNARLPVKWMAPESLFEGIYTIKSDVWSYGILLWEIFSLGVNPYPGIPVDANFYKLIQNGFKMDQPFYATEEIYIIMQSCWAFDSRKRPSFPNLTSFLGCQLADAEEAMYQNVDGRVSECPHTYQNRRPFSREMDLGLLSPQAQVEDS
How it was run: (§2)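 Compounds in 1% DMSO, blank DMSO as negative control. Reaction started with purified tyrosine kinase, 30 min at 25 °C, stopped with Streptavidin-XL665 and Tk antibody cryptate; read at […] and 615 nm.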

[5] = molecular target: Phosphatidylinositol 4,5-bisphosphate 3-kinase catalytic subunit alpha isoform (Homo sapiens, UniProt P42336); assay: Inhibition of PI3Kalpha (unknown origin) using poly (Glu, Tyr) 4:1 substrate incubated for 30 mins by HTRF assay
[6] = test system: MDA-MB-231; assay: Cytotoxicity against human MDA-MB-231 cells after 72 hrs by MTT assay; type: functional, cell-based; conditions: MDA-MB-231, 72 h; how it was run: as §1
[7] = molecular target: Platelet-derived growth factor receptor beta (Homo sapiens, UniProt P09619); assay: Inhibition of PDGFRbeta (unknown origin) using poly (Glu, Tyr) 4:1 substrate incubated for 30 mins by HTRF assay; how it was run: as §2
[8] = molecular target: Serine/threonine-protein kinase mTOR (Homo sapiens, UniProt P42345); assay: Inhibition of mTOR (unknown origin) using poly (Glu, Tyr) 4:1 substrate incubated for 30 mins by HTRF assay; how it was run: as §2
[9] = test system: HT-29; assay: Induction of apoptosis in human HT-29 cells assessed as increase in PARP cleavage at 1 uM pre-treated for 48 hrs by Western blot method relative to beta-actin expression; type: functional
How it was run: (§3)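 HT-29 cells (about 1 × 10⁷) treated 48 h with vehicle or 1 or 5 µM compound; lysates prepared with lysis buffer plus protease inhibitor cocktail and sonicated. Equal total protein run on 10% SDS-PAGE, transferred to PVDF, probed with primary and HRP secondary antibodies. Cleaved PARP to β-actin ratio expressed relative to control.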

[10] = test system: HT-29; assay: Cytotoxicity against human HT-29 cells after 72 hrs by MTT assay; type: functional, cell-based; conditions: HT-29, 72 h; how it was run: as §1
[11] = test system: HT-29; assay: Induction of apoptosis in human HT-29 cells assessed as increase in PARP cleavage at 5 uM pre-treated for 48 hrs by Western blot method relative to beta-actin expression; type: functional; how it was run: as §3
[12] = test system: HT-29; assay: Induction of apoptosis in human HT-29 cells assessed as increase in PARP cleavage pre-treated for 48 hrs by Western blot method; type: functional, cell-based; how it was run: as §3
[13] = molecular target: RAF proto-oncogene serine/threonine-protein kinase (Homo sapiens, UniProt P04049); assay: Inhibition of C-Raf (unknown origin) using poly (Glu, Tyr) 4:1 substrate incubated for 30 mins by HTRF assay; how it was run: as §2
[14] = molecular target: Vascular endothelial growth factor receptor (Homo sapiens, UniProt P17948+P35916+P35968); assay: Inhibition of VEGFR (unknown origin) using poly (Glu, Tyr) 4:1 substrate incubated for 30 mins by HTRF assay; type: protein assay
[15] = molecular target: Vascular endothelial growth factor receptor 2 (Homo sapiens, UniProt P35968); assay: Inhibition of KDR (unknown origin) using poly (Glu, Tyr) 4:1 substrate incubated for 30 mins by HTRF assay
[16] = Cytotoxicity against human H460 cells after 72 hrs by MTT assay; type: functional, cell-based; conditions: NCI-H460, 72 h; how it was run: as §1
[17] = molecular target: Mast/stem cell growth factor receptor Kit (Homo sapiens, UniProt P10721); assay: Inhibition of KIT (unknown origin) using poly (Glu, Tyr) 4:1 substrate incubated for 30 mins by HTRF assay; how it was run: as §2
Mast/stem cell growth factor receptor Kit, sequence (P10721 whole entry): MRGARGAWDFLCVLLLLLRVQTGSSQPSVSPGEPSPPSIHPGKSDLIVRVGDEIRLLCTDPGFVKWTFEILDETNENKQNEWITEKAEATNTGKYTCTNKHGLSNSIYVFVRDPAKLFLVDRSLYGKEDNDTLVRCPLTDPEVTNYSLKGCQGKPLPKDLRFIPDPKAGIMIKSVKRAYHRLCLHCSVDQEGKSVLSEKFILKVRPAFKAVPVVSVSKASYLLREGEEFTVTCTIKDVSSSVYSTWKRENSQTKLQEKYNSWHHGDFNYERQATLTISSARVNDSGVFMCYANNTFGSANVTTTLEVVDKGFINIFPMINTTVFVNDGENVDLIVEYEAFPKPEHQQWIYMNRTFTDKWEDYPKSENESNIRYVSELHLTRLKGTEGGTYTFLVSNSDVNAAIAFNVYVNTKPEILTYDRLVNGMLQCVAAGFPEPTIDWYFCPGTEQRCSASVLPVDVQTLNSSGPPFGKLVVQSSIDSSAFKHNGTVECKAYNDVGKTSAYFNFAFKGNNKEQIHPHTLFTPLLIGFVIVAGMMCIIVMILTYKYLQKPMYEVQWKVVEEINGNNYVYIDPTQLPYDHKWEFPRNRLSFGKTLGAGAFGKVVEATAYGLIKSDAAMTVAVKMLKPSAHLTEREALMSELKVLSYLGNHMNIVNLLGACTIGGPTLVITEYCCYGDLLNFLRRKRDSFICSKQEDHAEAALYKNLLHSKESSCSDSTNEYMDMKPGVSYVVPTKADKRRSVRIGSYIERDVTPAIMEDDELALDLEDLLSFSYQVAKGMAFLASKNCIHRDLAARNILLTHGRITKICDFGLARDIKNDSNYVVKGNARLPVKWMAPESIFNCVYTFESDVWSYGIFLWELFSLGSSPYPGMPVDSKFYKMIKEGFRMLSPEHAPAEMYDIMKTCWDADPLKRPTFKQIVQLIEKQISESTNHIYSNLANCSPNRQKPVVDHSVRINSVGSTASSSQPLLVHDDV

Platelet-derived growth factor receptor beta, sequence (P09619 whole entry): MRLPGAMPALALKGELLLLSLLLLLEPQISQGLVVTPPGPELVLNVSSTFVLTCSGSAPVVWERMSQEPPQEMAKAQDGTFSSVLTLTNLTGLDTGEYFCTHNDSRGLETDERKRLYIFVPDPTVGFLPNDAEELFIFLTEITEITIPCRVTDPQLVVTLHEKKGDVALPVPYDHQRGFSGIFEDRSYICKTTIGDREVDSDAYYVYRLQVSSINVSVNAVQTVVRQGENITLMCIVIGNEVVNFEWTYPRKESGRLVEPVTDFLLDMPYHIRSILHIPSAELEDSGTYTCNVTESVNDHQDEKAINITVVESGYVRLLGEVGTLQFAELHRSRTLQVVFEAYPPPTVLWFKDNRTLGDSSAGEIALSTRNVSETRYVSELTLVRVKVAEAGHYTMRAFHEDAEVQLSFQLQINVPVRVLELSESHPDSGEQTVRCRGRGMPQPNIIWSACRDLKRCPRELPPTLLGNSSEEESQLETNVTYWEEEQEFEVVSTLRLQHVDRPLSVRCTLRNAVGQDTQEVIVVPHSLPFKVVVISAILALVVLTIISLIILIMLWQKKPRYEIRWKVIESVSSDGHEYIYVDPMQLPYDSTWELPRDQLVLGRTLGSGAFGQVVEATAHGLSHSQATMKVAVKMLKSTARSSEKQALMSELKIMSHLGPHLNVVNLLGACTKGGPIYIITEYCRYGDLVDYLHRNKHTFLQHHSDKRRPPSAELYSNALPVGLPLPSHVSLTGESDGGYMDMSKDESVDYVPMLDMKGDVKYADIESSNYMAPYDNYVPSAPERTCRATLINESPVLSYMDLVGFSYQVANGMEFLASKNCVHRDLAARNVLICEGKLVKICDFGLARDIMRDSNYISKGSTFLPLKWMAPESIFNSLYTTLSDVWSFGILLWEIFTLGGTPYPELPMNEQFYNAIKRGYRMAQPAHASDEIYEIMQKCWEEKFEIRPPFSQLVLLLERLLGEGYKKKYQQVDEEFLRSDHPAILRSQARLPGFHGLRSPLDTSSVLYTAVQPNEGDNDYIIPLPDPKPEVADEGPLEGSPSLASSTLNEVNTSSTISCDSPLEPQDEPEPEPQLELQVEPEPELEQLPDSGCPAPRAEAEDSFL
Phosphatidylinositol 4,5-bisphosphate 3-kinase catalytic subunit alpha isoform, sequence (P42336 whole entry, canonical isoform): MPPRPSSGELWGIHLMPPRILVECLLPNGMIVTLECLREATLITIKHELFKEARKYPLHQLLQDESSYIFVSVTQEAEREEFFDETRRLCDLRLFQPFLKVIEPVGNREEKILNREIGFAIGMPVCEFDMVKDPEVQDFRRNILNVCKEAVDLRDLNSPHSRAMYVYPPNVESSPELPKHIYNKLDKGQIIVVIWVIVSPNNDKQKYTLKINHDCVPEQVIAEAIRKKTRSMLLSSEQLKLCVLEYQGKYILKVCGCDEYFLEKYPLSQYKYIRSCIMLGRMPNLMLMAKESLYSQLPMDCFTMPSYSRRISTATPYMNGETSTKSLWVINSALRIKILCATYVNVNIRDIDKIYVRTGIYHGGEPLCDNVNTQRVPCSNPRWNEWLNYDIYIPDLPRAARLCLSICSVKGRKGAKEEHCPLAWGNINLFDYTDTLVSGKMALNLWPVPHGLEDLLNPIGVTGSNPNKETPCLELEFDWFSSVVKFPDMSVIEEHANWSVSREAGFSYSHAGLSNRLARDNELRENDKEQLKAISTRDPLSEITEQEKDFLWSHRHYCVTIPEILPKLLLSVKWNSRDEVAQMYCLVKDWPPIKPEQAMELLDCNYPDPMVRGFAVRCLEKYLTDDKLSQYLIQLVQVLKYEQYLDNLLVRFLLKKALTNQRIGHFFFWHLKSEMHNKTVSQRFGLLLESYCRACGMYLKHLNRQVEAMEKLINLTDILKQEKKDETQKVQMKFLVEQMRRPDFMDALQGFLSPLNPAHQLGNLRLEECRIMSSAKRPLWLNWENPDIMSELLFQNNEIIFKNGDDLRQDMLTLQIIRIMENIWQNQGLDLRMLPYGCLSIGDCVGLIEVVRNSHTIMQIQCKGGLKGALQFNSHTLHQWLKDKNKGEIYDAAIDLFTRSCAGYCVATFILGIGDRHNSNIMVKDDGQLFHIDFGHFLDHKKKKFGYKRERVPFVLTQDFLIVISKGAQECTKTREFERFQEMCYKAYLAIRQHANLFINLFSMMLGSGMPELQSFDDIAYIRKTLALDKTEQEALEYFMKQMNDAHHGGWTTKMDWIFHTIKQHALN
RAF proto-oncogene serine/threonine-protein kinase, sequence (P04049 whole entry): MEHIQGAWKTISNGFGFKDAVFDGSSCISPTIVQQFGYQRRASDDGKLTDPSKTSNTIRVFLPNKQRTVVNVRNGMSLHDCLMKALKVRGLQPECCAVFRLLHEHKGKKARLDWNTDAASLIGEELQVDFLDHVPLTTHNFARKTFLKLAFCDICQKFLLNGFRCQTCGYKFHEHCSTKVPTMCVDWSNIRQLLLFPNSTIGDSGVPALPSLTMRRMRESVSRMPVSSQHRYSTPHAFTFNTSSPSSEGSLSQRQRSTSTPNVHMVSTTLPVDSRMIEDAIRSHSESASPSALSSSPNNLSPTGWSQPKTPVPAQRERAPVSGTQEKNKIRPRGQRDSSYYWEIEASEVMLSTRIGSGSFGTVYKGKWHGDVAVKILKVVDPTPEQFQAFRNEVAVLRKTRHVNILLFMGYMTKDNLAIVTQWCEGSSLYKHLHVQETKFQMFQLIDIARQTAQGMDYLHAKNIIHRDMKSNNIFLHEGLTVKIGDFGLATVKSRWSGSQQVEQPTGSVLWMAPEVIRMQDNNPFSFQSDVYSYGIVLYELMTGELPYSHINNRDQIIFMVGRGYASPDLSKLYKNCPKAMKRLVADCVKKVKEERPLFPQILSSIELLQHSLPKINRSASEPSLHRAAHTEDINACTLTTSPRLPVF
Epidermal growth factor receptor, sequence (P00533 whole entry): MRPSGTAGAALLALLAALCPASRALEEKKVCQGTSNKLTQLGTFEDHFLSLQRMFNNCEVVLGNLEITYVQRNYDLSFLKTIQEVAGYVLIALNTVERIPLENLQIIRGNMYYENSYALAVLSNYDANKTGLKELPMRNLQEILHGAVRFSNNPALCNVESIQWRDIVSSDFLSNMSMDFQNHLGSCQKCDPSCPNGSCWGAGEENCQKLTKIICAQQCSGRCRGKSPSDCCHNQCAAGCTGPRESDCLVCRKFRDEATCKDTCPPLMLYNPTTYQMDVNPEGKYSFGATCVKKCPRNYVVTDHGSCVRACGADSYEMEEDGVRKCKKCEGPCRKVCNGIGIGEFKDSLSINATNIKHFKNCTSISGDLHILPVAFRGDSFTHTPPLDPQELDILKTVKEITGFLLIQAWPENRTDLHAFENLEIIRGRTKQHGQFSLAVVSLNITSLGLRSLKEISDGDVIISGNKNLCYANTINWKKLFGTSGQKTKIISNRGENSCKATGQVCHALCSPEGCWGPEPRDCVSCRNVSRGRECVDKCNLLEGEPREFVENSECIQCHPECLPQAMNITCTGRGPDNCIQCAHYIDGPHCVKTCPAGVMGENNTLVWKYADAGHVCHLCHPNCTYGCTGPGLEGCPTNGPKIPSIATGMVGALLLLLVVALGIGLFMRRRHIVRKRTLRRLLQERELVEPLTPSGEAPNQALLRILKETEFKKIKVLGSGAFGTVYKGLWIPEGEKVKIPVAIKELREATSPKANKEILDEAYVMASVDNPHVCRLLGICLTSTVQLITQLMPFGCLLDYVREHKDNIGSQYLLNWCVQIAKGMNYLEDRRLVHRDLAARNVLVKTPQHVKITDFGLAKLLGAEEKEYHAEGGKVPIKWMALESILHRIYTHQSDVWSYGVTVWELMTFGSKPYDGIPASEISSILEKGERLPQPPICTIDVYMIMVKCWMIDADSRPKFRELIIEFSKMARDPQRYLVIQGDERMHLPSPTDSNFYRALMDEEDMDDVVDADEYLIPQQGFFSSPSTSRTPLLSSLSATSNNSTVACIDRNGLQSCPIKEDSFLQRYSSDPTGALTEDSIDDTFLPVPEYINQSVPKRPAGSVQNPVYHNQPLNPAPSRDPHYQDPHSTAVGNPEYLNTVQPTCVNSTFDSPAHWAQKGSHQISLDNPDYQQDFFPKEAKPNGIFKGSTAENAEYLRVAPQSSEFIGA

`CCN(CC)CCCNc1nc(-c2ccc(NC(=O)Nc3ccc(Cl)cc3)cc2)nc2ccsc12` showed an IC50 [1] of over 10 µM, an IC50 [2] of over 10 µM and an IC50 [3] of 0.18 µM. It also gave an IC50 [4] of 1 µM, an IC50 [5] of 0.13 µM and an IC50 [6] of 0.23 µM. The IC50 [7] was 5.8 µM, the IC50 [8] was over 10 µM and the “fold change (FC)” value [9] was 2.5. For the same compound, the IC50 [10] was 0.058 µM, the “fold change (FC)” value [11] was 3.5 and the Activity [12] was “Dose-dependent effect”. It also gave an IC50 [13] of over 10 µM, an IC50 [14] of over 10 µM and an IC50 [15] of over 10 µM. The IC50 [16] was 0.081 µM and the IC50 [17] was 6.1 µM.
